Tests used:
PI3Kα (p110α/p85α) = PI3Kα (p110α/p85α) (Homo sapiens, UniProt P42336); assay: PI3Kα enzyme assay; format: biochemical
Procedure, shortened: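 Purchased recombinant PI3K enzyme (α, β, δ as p110/p85α; γ as p120γ) was mixed with the PIP2:3PS lipid substrate, and the reaction was started with ATP from a 250 µM solution. Luminescence was read by ADP-Glo. Inhibition was normalised to DMSO and no-enzyme controls, with IC50 averaged over two runs.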

mTOR enzyme = mTOR enzyme (Homo sapiens, UniProt P42345); assay: mTOR enzyme assay; format: biochemical; details: for Selectivity: PI3Kα IC50 relative to mTOR IC50 (table column); for inhibitory activity against mTOR (in words): derivatives with a para-substituent group on R3

Chain of PI3Kα (p110α/p85α) (P42336 whole entry): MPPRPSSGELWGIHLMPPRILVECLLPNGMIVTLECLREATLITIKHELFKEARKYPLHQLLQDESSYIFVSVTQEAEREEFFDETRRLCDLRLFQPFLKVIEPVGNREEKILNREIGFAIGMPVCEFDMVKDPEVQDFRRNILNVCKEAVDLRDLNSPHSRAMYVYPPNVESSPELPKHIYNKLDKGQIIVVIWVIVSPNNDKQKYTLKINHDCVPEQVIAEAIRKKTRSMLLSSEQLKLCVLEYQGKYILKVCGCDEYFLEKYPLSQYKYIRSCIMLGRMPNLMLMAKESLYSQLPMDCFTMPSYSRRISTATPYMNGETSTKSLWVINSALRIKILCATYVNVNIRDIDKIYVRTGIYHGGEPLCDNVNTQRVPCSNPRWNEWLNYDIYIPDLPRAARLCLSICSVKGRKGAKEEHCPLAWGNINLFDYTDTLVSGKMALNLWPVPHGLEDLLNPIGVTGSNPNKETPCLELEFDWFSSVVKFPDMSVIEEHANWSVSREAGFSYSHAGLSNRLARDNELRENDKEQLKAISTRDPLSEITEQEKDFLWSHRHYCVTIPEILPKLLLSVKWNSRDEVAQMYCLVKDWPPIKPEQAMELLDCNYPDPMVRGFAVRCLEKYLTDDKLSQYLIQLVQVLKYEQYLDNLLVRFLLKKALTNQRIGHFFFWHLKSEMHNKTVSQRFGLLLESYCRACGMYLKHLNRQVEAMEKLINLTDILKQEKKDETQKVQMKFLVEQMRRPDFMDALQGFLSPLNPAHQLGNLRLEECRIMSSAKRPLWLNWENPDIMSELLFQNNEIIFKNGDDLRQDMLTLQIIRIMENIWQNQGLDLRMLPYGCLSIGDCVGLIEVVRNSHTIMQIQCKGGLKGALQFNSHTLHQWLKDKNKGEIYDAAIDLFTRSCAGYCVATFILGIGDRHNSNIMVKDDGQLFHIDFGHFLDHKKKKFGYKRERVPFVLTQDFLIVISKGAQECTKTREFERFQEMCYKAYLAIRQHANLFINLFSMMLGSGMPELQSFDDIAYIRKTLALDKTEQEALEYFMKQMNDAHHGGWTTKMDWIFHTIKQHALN
Chain of PI3Kα (p110α/p85α) (P27986 whole entry partner): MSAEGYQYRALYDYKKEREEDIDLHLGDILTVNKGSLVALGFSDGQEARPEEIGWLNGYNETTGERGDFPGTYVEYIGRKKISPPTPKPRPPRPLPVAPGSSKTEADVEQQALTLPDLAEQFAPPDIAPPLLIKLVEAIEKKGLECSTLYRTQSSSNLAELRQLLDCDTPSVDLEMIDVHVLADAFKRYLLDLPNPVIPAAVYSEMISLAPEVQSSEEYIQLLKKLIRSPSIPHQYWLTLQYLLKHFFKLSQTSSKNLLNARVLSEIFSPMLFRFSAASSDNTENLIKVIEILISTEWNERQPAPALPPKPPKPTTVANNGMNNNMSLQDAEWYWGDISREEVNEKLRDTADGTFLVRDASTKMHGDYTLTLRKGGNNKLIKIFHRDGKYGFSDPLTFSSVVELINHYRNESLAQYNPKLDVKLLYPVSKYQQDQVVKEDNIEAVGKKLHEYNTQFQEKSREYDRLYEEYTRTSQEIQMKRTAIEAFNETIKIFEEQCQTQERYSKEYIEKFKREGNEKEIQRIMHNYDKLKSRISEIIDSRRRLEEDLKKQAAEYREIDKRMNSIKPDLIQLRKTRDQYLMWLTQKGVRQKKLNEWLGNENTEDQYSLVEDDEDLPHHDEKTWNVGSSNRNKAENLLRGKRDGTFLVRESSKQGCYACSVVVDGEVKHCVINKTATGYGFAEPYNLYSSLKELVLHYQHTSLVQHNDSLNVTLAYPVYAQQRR

| IC50 (PI3Kα (p110α/p85α)) [nM] | IC50 (mTOR enzyme) [nM] | Selectivity (mTOR enzyme) | inhibition at 10 µM (mTOR enzyme; read-out: mTOR enzyme inhibition rate) [%] | inhibitory activity against mTOR (in words) (mTOR enzyme) | Compound |
| --- | --- | --- | --- | --- | --- |
| 1580 | 167 | 9 | 91.8 | – | COCCCSc1nc2n(n1)C(c1cccc(OC)c1)C(C(=O)Nc1cccnc1)=C(C)N2 (stereo not shown) [1a, 7-(3-Methoxyphenyl)-2-((3-Methoxypropyl)Thio)-5-Methyl-N-(Pyridin-3-yl)-4,7-Dihydro-[1,2,4]Triazolo[1,5-a]Pyrimidine-6-Carboxamide] |
| 793 | 50 | 16 | – | – | COc1cccc(C2C(C(=O)Nc3cccnc3)=C(C)Nc3nc(SCCC4OCCO4)nn32)c1 (stereo not shown) [1b, 2-((2-(1,3-Dioxolan-2-yl)Ethyl)Thio)-7-(3-Methoxyphenyl)-5-Methyl-N-(Pyridin-3-yl)-4,7-Dihydro-[1,2,4]Triazolo[1,5-a]Pyrimidine-6-Carboxamide] |
| 437 | 124 | 4 | – | – | COC(=O)CCSc1nc2n(n1)C(c1cccc(OC)c1)C(C(=O)Nc1cccc(F)c1)=C(C)N2 (stereo not shown) [2b, Methyl 3-((6-((3-Fluorophenyl)Carbamoyl)-7-(3-Methoxyphenyl)-5-Methyl-4,7-Dihydro-[1,2,4]Triazolo[1,5-a]Pyrimidin-2-yl)Thio)Propanoate] |
| 1050 | 139 | 8 | – | – | COC(=O)CCSc1nc2n(n1)C(c1cccc(OC)c1)C(C(=O)Nc1ccc(OC)cc1)=C(C)N2 (stereo not shown) [2c, Methyl 3-((7-(3-Methoxyphenyl)-6-((4-Methoxyphenyl)Carbamoyl)-5-Methyl-4,7-Dihydro-[1,2,4]Triazolo[1,5-a]Pyrimidin-2-yl)Thio)Propanoate] |
| 228 | 23 | 10 | – | – | COC(=O)CCSc1nc2n(n1)C(c1cccc(OC)c1)C(C(=O)Nc1cccc(C(C)=O)c1)=C(C)N2 (stereo not shown) [2d, Methyl 3-((6-((3-Acetylphenyl)Carbamoyl)-7-(3-Methoxyphenyl)-5-Methyl-4,7-Dihydro-[1,2,4]Triazolo[1,5-a]Pyrimidin-2-yl)Thio)Propanoate] |
| 254 | 72 | 4 | – | – | COC(=O)CCSc1nc2n(n1)C(c1cccc(OC)c1)C(C(=O)Nc1ccc(C(C)=O)cc1)=C(C)N2 (stereo not shown) [2e, Methyl 3-((6-((4-Acetylphenyl)Carbamoyl)-7-(3-Methoxyphenyl)-5-Methyl-4,7-Dihydro-[1,2,4]Triazolo[1,5-a]Pyrimidin-2-yl)Thio)Propanoate] |
| 193 | 28 | 7 | – | – | COc1cccc(C2C(C(=O)Nc3cncc(C)c3)=C(C)Nc3nc(SCCC4OCCO4)nn32)c1 (stereo not shown) [2f, 2-((2-(1,3-Dioxolan-2-yl)Ethyl)Thio)-7-(3-Methoxyphenyl)-5-Methyl-N-(5-Methylpyridin-3-yl)-4,7-Dihydro-[1,2,4]Triazolo[1,5-a]Pyrimidine-6-Carboxamide] |
| 844 | 313 | 3 | – | – | COc1cccc(C2C(C(=O)Nc3cccc(F)c3)=C(C)Nc3nc(SCCC4OCCO4)nn32)c1 (stereo not shown) [2g, 2-((2-(1,3-Dioxolan-2-yl)Ethyl)Thio)-N-(3-Fluorophenyl)-7-(3-Methoxyphenyl)-5-Methyl-4,7-Dihydro-[1,2,4]Triazolo[1,5-a]Pyrimidine-6-Carboxamide] |
| 3200 | 359 | 9 | – | – | COc1ccc(NC(=O)C2=C(C)Nc3nc(SCCC4OCCO4)nn3C2c2cccc(OC)c2)cc1 (stereo not shown) [2h, 2-((2-(1,3-Dioxolan-2-yl)Ethyl)Thio)-7-(3-Methoxyphenyl)-N-(4-Methoxyphenyl)-5-Methyl-4,7-Dihydro-[1,2,4]Triazolo[1,5-a]Pyrimidine-6-Carboxamide] |
| 2680 | 92 | 29 | – | – | COc1cccc(C2C(C(=O)Nc3cccc(C(C)=O)c3)=C(C)Nc3nc(SCCC4OCCO4)nn32)c1 (stereo not shown) [2i, 2-((2-(1,3-Dioxolan-2-yl)Ethyl)Thio)-N-(3-Acetylphenyl)-7-(3-Methoxyphenyl)-5-Methyl-4,7-Dihydro-[1,2,4]Triazolo[1,5-a]Pyrimidine-6-Carboxamide] |
| 952 | 184 | 5 | – | – | COc1cccc(C2C(C(=O)Nc3ccc(C(C)=O)cc3)=C(C)Nc3nc(SCCC4OCCO4)nn32)c1 (stereo not shown) [2j, 2-((2-(1,3-Dioxolan-2-yl)Ethyl)Thio)-N-(4-Acetylphenyl)-7-(3-Methoxyphenyl)-5-Methyl-4,7-Dihydro-[1,2,4]Triazolo[1,5-a]Pyrimidine-6-Carboxamide] |
| 3560 | 260 | 14 | – | – | COC(=O)CCSc1nc2n(n1)C(c1cccc(O)c1)C(C(=O)Nc1cncc(C)c1)=C(C)N2 (stereo not shown) [3a, Methyl 3-((7-(3-Hydroxyphenyl)-5-Methyl-6-((5-Methylpyridin-3-yl) Carbamoyl)-4,7-Dihydro-[1,2,4] Triazolo[1,5-a]Pyrimidin-2-yl)Thio)Propanoate] |
| > 10000 | 2210 | >5 | – | low inhibitory activity against mTOR | COC(=O)CCSc1nc2n(n1)C(c1ccc(O)cc1)C(C(=O)Nc1cncc(C)c1)=C(C)N2 (stereo not shown) [3b, Methyl 3-((7-(4-Hydroxyphenyl)-5-Methyl-6-((5-Methylpyridin-3-yl) Carbamoyl)-4,7-Dihydro-[1,2,4]Triazolo[1,5-a]Pyrimidin-2-yl)Thio)Propanoate] |
| 703 | 246 | 3 | – | – | COC(=O)CCSc1nc2n(n1)C(c1ccccc1)C(C(=O)Nc1cncc(C)c1)=C(C)N2 (stereo not shown) [3c, Methyl 3-((5-Methyl-6-((5-Methylpyridin-3-yl)carbamoyl)-7-Phenyl-4,7- Dihydro-[1,2,4]Triazolo[1,5-a]Pyrimidin-2-yl)Thio)Propanoate] |
| 7360 | 932 | 8 | – | low inhibitory activity against mTOR | COC(=O)CCSc1nc2n(n1)C(c1ccc(C)cc1)C(C(=O)Nc1cncc(C)c1)=C(C)N2 (stereo not shown) [3d, Methyl 3-((5-Methyl-6-((5-Methylpyridin-3-yl)Carbamoyl)-7-(p-Tolyl)-4,7 -Dihydro-[1,2,4]Triazolo[1,5-a]Pyrimidin-2-yl)Thio)Propanoate] |
| 2770 | 479 | 6 | – | – | COC(=O)CCSc1nc2n(n1)C(c1ccccc1C)C(C(=O)Nc1cncc(C)c1)=C(C)N2 (stereo not shown) [3e, Methyl 3-((5-Methyl-6-((5-Methylpyridin-3-yl)Carbamoyl)-7-(o-Tolyl)-4,7-Dihydro-[1,2,4]Triazolo[1,5-a]pyrimidin-2-yl)Thio)Propanoate] |
| 433 | 529 | 0.8 | – | – | COC(=O)CCSc1nc2n(n1)C(c1cc(C)cc(C)c1)C(C(=O)Nc1cncc(C)c1)=C(C)N2 (stereo not shown) [3f, Methyl 3-((7-(3,5-Dimethylphenyl)-5-Methyl-6-((5-Methylpyridin-3-yl) Carbamoyl)-4,7-Dihydro-[1,2,4]Triazolo[1,5-a]Pyrimidin-2-yl)Thio)Propanoate] |
| > 10000 | 1770 | >6 | – | low inhibitory activity against mTOR | COC(=O)CCSc1nc2n(n1)C(c1ccc(F)cc1)C(C(=O)Nc1cncc(C)c1)=C(C)N2 (stereo not shown) [3g, Methyl 3-((7-(4-Fluorophenyl)-5-Methyl-6-((5-Methylpyridin-3-yl)carbamoyl)-4,7-Dihydro-[1,2,4] Triazolo[1,5-a]Pyrimidin-2-yl)Thio)Propanoate] |
| 738 | 326 | 2 | – | – | COC(=O)CCSc1nc2n(n1)C(c1cccc(F)c1)C(C(=O)Nc1cncc(C)c1)=C(C)N2 (stereo not shown) [3h, Methyl 3-((7-(3-Fluorophenyl)-5-Methyl-6-((5-Methylpyridin-3-yl)Carbamoyl)-4,7-Dihydro-[1,2,4] Triazolo[1,5-a]Pyrimidin-2-yl)Thio)Propanoate] |

Source: PMC7220363 (Drug Design, Development and Therapy, 2020)
